Laboratory results as given in ChEMBL document CHEMBL3407478, “Development of a series of aryl pyrimidine kynurenine monooxygenase inhibitors as potential therapeutic agents for the treatment of Huntington's disease” (J Med Chem, 2015).
Converted amounts (≈) assume the structure as drawn.

Tested on: not listed separately
Experiment: Aqueous solubility of the compound
Assay type: physicochemical
Settings: not given

Structure (SMILES) | solubility [µg/mL]
O=C(O)c1cc(-c2ccc(OC3CCCC3)c(Cl)c2)ncn1 | > 1000
O=C(O)c1cc(-c2cc(Cl)c3occc3c2)ncn1 | 820 (≈ 2.99 mM)
O=C(O)c1cc(-c2ccc(OC3COC3)c(Cl)c2)ncn1 | > 1000
O=C(O)c1cc(-c2ccc(OC3CCCCC3)c(Cl)c2)ncn1 | 500 (≈ 1.5 mM)
O=C(O)c1cc(-c2ccc(OC3CCC3)c(Cl)c2)ncn1 | > 1000
O=C(O)c1cc(-c2ccc(OCC3CC3)c(Cl)c2)ncn1 | > 1000

Further lines, results first:

solubility [µg/mL] | Structure (SMILES)
740 (≈ 2.75 mM) | O=C(O)c1cc(-c2ccc(Cl)c(Cl)c2)ncn1
> 1000 | COc1ccc(-c2cc(C(=O)O)ncn2)cc1Cl
> 1000 | O=C(O)c1cc(-c2ccc(F)c(F)c2)ncn1
> 1000 | Cc1ccc(-c2cc(C(=O)O)ncn2)cc1Cl
> 1000 | O=C(O)c1cc(-c2ccc(OC(F)(F)F)c(Cl)c2)ncn1
> 1000 | CC(C)Oc1ccc(-c2cc(C(=O)O)ncn2)cc1Cl

Target: T1, Kynurenine 3-monooxygenase (Rattus norvegicus, UniProt O88867)
Experiment: Inhibition of rat KMO assessed as conversion of kynurenine to 3-hydroxykynurenine by LC-MS/MS analysis
Settings: not given
How it was run: (§1)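 Mitochondrial fractions from mouse or rat liver tissue used as KMO source. Conversion of kynurenine to 3-hydroxykynurenine quantified by LC-MS/MS; IC50 averaged from triplicate tests.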

T1 sequence (O88867 whole entry): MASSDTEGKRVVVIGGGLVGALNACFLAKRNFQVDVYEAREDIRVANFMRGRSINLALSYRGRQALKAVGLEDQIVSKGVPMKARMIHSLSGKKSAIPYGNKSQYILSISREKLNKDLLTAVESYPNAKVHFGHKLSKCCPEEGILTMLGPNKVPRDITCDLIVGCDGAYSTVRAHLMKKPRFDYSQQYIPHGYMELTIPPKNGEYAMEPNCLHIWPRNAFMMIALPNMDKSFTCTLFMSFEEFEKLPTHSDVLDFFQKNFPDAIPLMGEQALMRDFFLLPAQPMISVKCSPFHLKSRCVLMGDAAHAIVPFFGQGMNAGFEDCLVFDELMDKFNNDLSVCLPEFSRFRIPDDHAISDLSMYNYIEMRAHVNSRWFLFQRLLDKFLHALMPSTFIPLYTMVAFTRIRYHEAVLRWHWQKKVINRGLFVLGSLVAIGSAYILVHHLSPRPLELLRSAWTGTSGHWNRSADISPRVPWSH

IC50 [nM] | Structure (SMILES)
3.2 | O=C(O)c1cc(-c2ccc(Cl)c(Cl)c2)ncn1
2 | O=C(O)c1cc(-c2ccc(F)c(F)c2)ncn1
4.1 | Cc1ccc(-c2cc(C(=O)O)ncn2)cc1Cl
17 | O=C(O)c1cc(-c2ccc(OC(F)(F)F)c(Cl)c2)ncn1

Tested on: not listed separately
Experiment: Permeability from basolateral to apical side in human Caco2 cells
Assay type: ADME, cell-based
Settings: Caco-2, read-out: permeability

Structure (SMILES) | Papp B→A [×10⁻⁶ cm/s]
O=C(O)c1cc(-c2ccc(OC3CCCC3)c(Cl)c2)ncn1 | 16.7
O=C(O)c1cc(-c2cc(Cl)c3occc3c2)ncn1 | 41

Next, values leading:

Papp B→A [×10⁻⁶ cm/s] | Structure (SMILES)
32.4 | O=C(O)c1cc(-c2ccc(Cl)c(Cl)c2)ncn1
31.3 | COc1ccc(-c2cc(C(=O)O)ncn2)cc1Cl
26 | O=C(O)c1cc(-c2ccc(F)c(F)c2)ncn1
35.3 | Cc1ccc(-c2cc(C(=O)O)ncn2)cc1Cl
17.1 | O=C(O)c1cc(-c2ccc(OC(F)(F)F)c(Cl)c2)ncn1
21.2 | CC(C)Oc1ccc(-c2cc(C(=O)O)ncn2)cc1Cl

Tested on: not listed separately
Experiment: Permeability from apical to basolateral side in human Caco2 cells
Assay type: ADME, cell-based
Settings: Caco-2, read-out: permeability

Structure (SMILES) | Papp A→B [×10⁻⁶ cm/s]
O=C(O)c1cc(-c2ccc(OC3CCCC3)c(Cl)c2)ncn1 | 20.5
O=C(O)c1cc(-c2cc(Cl)c3occc3c2)ncn1 | 21.9

Results, then the compound that gave them:

Papp A→B [×10⁻⁶ cm/s] | Structure (SMILES)
41.4 | O=C(O)c1cc(-c2ccc(Cl)c(Cl)c2)ncn1
15.8 | COc1ccc(-c2cc(C(=O)O)ncn2)cc1Cl
13.6 | O=C(O)c1cc(-c2ccc(F)c(F)c2)ncn1
24 | Cc1ccc(-c2cc(C(=O)O)ncn2)cc1Cl
10.5 | O=C(O)c1cc(-c2ccc(OC(F)(F)F)c(Cl)c2)ncn1
16.5 | CC(C)Oc1ccc(-c2cc(C(=O)O)ncn2)cc1Cl

Tested on: not listed separately
Experiment: Lipophilicity, log P of the compound at pH 7
Assay type: physicochemical
Settings: buffer

Structure (SMILES) | logD
O=C(O)c1cc(-c2ccc(OC3CCCC3)c(Cl)c2)ncn1 | 2.18
O=C(O)c1cc(-c2cc(Cl)c3occc3c2)ncn1 | 0.85
O=C(O)c1cc(-c2cc(Cl)cc(Cl)c2)ncn1 | 1.15
O=C(O)c1cc(-c2ccc(OC3CCC3)c(Cl)c2)ncn1 | 1.19
O=C(O)c1cc(-c2ccccc2)ncn1 | -0.98
O=C(O)c1cc(-c2cccc(Cl)c2F)ncn1 | -0.34

Next, values leading:

logD | Structure (SMILES)
0.36 | O=C(O)c1cc(-c2cccc(C(F)(F)F)c2)ncn1
0.4 | O=C(O)c1cc(-c2ccc(Cl)c(F)c2)ncn1
1.12 | O=C(O)c1cc(-c2ccc(Cl)c(Cl)c2)ncn1
0.28 | COc1ccc(-c2cc(C(=O)O)ncn2)cc1Cl
-0.8 | O=C(O)c1cc(-c2cccc(F)c2)ncn1
0.45 | O=C(O)c1cc(-c2ccc(F)c(C(F)(F)F)c2)ncn1
-0.45 | O=C(O)c1cc(-c2ccc(F)c(F)c2)ncn1
0.59 | COc1cc(-c2cc(C(=O)O)ncn2)ccc1Cl
0.44 | O=C(O)c1cc(-c2ccc(Cl)cc2F)ncn1
1.35 | O=C(O)c1cc(-c2ccc(C(F)(F)F)c(Cl)c2)ncn1
0.8 | Cc1ccc(-c2cc(C(=O)O)ncn2)cc1Cl
-0.19 | Cc1cccc(-c2cc(C(=O)O)ncn2)c1
-0.11 | O=C(O)c1cc(-c2ccc(Cl)cc2)ncn1
0.41 | O=C(O)c1cc(-c2ccc(F)c(Cl)c2)ncn1
-0.33 | Cc1ccc(-c2cc(C(=O)O)ncn2)cc1F
1.77 | O=C(O)c1cc(-c2ccc(OC(F)(F)F)c(Cl)c2)ncn1
-0.88 | O=C(O)c1cc(-c2ccc(F)cc2F)ncn1
1.28 | CC(C)Oc1ccc(-c2cc(C(=O)O)ncn2)cc1Cl
0.12 | O=C(O)c1cc(-c2cccc(Cl)c2)ncn1

Target: Kynurenine 3-monooxygenase (Mus musculus, UniProt Q91WN4)
Experiment: Inhibition of mouse KMO assessed as conversion of kynurenine to 3-hydroxykynurenine by LC-MS/MS analysis
Settings: not given
How it was run: as §1

Sequence of Kynurenine 3-monooxygenase (Mus musculus, UniProt Q91WN4) (Q91WN4 whole entry): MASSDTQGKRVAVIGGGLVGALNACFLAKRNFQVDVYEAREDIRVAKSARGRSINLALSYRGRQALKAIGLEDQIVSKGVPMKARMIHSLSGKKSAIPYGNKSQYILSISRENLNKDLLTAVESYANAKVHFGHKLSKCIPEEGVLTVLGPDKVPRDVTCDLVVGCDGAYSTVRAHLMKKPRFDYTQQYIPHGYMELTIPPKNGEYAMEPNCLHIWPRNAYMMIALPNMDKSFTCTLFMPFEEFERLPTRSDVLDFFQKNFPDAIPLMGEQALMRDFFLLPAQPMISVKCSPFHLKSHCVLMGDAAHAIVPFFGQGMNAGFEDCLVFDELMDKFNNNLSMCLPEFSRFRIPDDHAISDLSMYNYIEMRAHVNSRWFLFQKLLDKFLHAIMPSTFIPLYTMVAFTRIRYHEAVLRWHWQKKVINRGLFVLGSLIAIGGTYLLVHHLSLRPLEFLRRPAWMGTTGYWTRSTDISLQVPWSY

IC50 [nM] | Structure (SMILES)
6 | O=C(O)c1cc(-c2ccc(Cl)c(Cl)c2)ncn1
1.5 | O=C(O)c1cc(-c2ccc(F)c(F)c2)ncn1
6.2 | Cc1ccc(-c2cc(C(=O)O)ncn2)cc1Cl

Target: T2, Kynurenine 3-monooxygenase (Homo sapiens, UniProt O15229)
Experiment: Inhibition of KMO in human PBMC
Settings: not given

T2 sequence (O15229 whole entry): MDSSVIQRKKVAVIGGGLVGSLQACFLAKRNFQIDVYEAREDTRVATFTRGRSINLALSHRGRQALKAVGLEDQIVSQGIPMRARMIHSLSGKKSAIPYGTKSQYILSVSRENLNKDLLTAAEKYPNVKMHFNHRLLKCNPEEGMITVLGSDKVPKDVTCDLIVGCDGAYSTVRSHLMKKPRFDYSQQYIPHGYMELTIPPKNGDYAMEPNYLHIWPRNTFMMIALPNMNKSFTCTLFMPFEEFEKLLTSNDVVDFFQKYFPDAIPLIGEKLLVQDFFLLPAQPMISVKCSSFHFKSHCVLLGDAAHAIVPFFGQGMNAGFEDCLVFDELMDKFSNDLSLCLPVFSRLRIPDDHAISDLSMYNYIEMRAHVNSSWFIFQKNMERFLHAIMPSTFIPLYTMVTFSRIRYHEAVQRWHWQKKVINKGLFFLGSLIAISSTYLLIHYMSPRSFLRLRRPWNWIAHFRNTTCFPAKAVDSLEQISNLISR

IC50 [nM] | Structure (SMILES)
72 | O=C(O)c1cc(-c2ccc(Cl)c(Cl)c2)ncn1

Target: T2, Kynurenine 3-monooxygenase
Experiment: Inhibition of KMO (unknown origin)
Settings: not given

IC50 [nM] | Structure (SMILES)
20 | O=C(O)[C@H]1C[C@@H]1C(=O)c1ccc(Cl)c(Cl)c1

Tested on: Liver
Experiment: Intrinsic clearance in mouse liver microsomes assessed per mg of protein
Assay type: ADME
Design: unit not given here
Settings: not given
How it was run: (§2)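 Stability assessed in human, rat and mouse liver microsomes; intrinsic clearance expressed per mg microsomal protein.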

Structure (SMILES) | CLH
O=C(O)c1cc(-c2ccc(OC3CCCC3)c(Cl)c2)ncn1 | < 0.02
O=C(O)c1cc(-c2cc(Cl)c3occc3c2)ncn1 | < 0.02
O=C(O)c1cc(-c2ccc(OC3COC3)c(Cl)c2)ncn1 | < 0.02
O=C(O)c1cc(-c2ccc(OC3CCCCC3)c(Cl)c2)ncn1 | < 0.02
O=C(O)c1cc(-c2ccc(OC3CCC3)c(Cl)c2)ncn1 | < 0.02
O=C(O)c1cc(-c2ccc(OCC3CC3)c(Cl)c2)ncn1 | < 0.02

Second part, the compound after the results:

CLH | Structure (SMILES)
< 0.02 | O=C(O)c1cc(-c2ccc(OC(F)(F)F)c(Cl)c2)ncn1
< 0.02 | CC(C)Oc1ccc(-c2cc(C(=O)O)ncn2)cc1Cl

Target: T2, Kynurenine 3-monooxygenase
Experiment: Inhibition of human KMO transfected in CHO cells assessed as conversion of kynurenine to 3-hydroxykynurenine by LC-MS/MS analysis
Assay type: cell-based
Settings: not given

IC50 [nM] | Structure (SMILES)
33 | O=C(O)c1cc(-c2ccc(Cl)c(Cl)c2)ncn1

Tested on: Liver microsome
Experiment: Intrinsic clearance in human liver microsomes assessed per mg of protein
Assay type: ADME
Design: unit not given here
Settings: not given
How it was run: as §2

Structure (SMILES) | CLH
O=C(O)c1cc(-c2ccc(OC3CCCC3)c(Cl)c2)ncn1 | < 0.02
O=C(O)c1cc(-c2cc(Cl)c3occc3c2)ncn1 | < 0.02
O=C(O)c1cc(-c2ccc(OC3COC3)c(Cl)c2)ncn1 | < 0.02
O=C(O)c1cc(-c2ccc(OC3CCCCC3)c(Cl)c2)ncn1 | < 0.02
O=C(O)c1cc(-c2ccc(OC3CCC3)c(Cl)c2)ncn1 | < 0.02
O=C(O)c1cc(-c2ccc(OCC3CC3)c(Cl)c2)ncn1 | < 0.02

Next, values leading:

CLH | Structure (SMILES)
< 0.02 | O=C(O)c1cc(-c2ccc(OC(F)(F)F)c(Cl)c2)ncn1
< 0.02 | CC(C)Oc1ccc(-c2cc(C(=O)O)ncn2)cc1Cl

Target: T2, Kynurenine 3-monooxygenase
Experiment: Inhibition of human KMO assessed as conversion of kynurenine to 3-hydroxykynurenine by LC-MS/MS analysis
Settings: not given

IC50 [nM] | Structure (SMILES)
0.6 | O=C(O)c1cc(-c2ccc(Cl)c(Cl)c2)ncn1
> 10000 | Cn1nnc(-c2cc(-c3ccc(Cl)c(Cl)c3)ncn2)n1
> 10000 | O=C(Nc1cc(-c2ccc(Cl)c(Cl)c2)ncn1)c1ccccc1
> 10000 | CC(=O)Nc1cc(-c2ccc(Cl)c(Cl)c2)ncn1
> 10000 | O=c1[nH]ccn1-c1cc(-c2ccc(Cl)c(Cl)c2)ncn1
> 10000 | Clc1ccc(-c2cc(-n3cccn3)ncn2)cc1Cl
> 10000 | Cn1ccn(-c2cc(-c3ccc(Cl)c(Cl)c3)ncn2)c1=O
> 10000 | CS(=O)(=O)Nc1cc(-c2ccc(Cl)c(Cl)c2)ncn1
> 10000 | Clc1ccc(-c2cc(-n3ccnc3)ncn2)cc1Cl

Target: T1, Kynurenine 3-monooxygenase
Experiment: Inhibition of KMO in rat microglia cells
Assay type: cell-based
Settings: not given
How it was run: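 Freshly isolated neonatal rat microglial cultures, induced to express KMO by a pro-inflammatory protocol. Exogenous KYN added; conversion to 3-HK monitored by mass spectrometry.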

IC50 [nM] | Structure (SMILES)
105 | O=C(O)c1cc(-c2ccc(Cl)c(Cl)c2)ncn1
86 | O=C(O)c1cc(-c2ccc(F)c(F)c2)ncn1
100 | Cc1ccc(-c2cc(C(=O)O)ncn2)cc1Cl
> 1000 | O=C(O)c1cc(-c2ccc(OC(F)(F)F)c(Cl)c2)ncn1

Tested on: Liver microsome
Experiment: Intrinsic clearance in rat liver microsomes assessed per mg of protein
Assay type: ADME
Design: unit not given here
Settings: not given
How it was run: as §2

Structure (SMILES) | CLH
O=C(O)c1cc(-c2ccc(OC3CCCC3)c(Cl)c2)ncn1 | < 0.02
O=C(O)c1cc(-c2cc(Cl)c3occc3c2)ncn1 | < 0.02
O=C(O)c1cc(-c2ccc(OC3COC3)c(Cl)c2)ncn1 | < 0.02
O=C(O)c1cc(-c2ccc(OC3CCCCC3)c(Cl)c2)ncn1 | < 0.02
O=C(O)c1cc(-c2ccc(OC3CCC3)c(Cl)c2)ncn1 | < 0.02
O=C(O)c1cc(-c2ccc(OCC3CC3)c(Cl)c2)ncn1 | < 0.02

Other lines, results leading:

CLH | Structure (SMILES)
< 0.02 | O=C(O)c1cc(-c2ccc(OC(F)(F)F)c(Cl)c2)ncn1
< 0.02 | CC(C)Oc1ccc(-c2cc(C(=O)O)ncn2)cc1Cl
